Data from ChEMBL document CHEMBL4229342, “Synthesis of novel proxyphylline derivatives with dual Anti-Candida albicans and anticancer activity” (Eur J Med Chem, 2018).

Legend:
Assay type in all cases: functional
CCRF-CEM [1] = experiment: Antiproliferative activity against human CCRF-CEM cells assessed as cell viability at 50 uM after 72 hrs by MTT assay; settings: read-out: Activity
Procedure, shortened: (§1)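 MTT viability assay in CCRF-CEM and MCF-7 cells after 72 h exposure at 25, 50, 100 and 200 µM. Results are relative to control cells without inhibitor in 0.5% DMSO. Done in triplicate; values are means ± SD of three independent experiments.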

Candida albicans [2] = experiment: Growth inhibition of Candida albicans ATCC 90028 at 1 ug/ml incubated for 4 hrs at 35 degC by broth microdilution method relative to control; settings: ATCC 90028, 4 h, read-out: GI
Candida albicans [3] = experiment: Growth inhibition of Candida albicans ATCC 90028 at 0.125 ug/ml incubated for 18 hrs at 35 degC by broth microdilution method relative to control; settings: ATCC 90028, 18 h, read-out: GI
Candida albicans [4] = experiment: Growth inhibition of Candida albicans ATCC 90028 at 8 ug/ml incubated for 18 hrs at 35 degC by broth microdilution method relative to control; settings: ATCC 90028, 18 h, read-out: GI
Candida albicans [5] = experiment: Growth inhibition of Candida albicans ATCC 90028 at 0.0625 ug/ml incubated for 18 hrs at 35 degC by broth microdilution method relative to control; settings: ATCC 90028, 18 h, read-out: GI
CCRF-CEM [6] = experiment: Antiproliferative activity against human CCRF-CEM cells assessed as cell viability at 200 uM after 72 hrs by MTT assay; settings: read-out: Activity; procedure, shortened: as §1
Candida albicans [7] = experiment: Growth inhibition of Candida albicans ATCC 90028 at 0.0313 ug/ml incubated for 18 hrs at 35 degC by broth microdilution method relative to control; settings: ATCC 90028, 18 h, read-out: GI
Candida albicans [8] = experiment: Fungicidal activity against Candida albicans ATCC 90028 assessed as log reduction in cell viability at 16 ug/ml after 48 hrs at 35 degC
Procedure, shortened: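 MFC assay on C. albicans ATCC 90028 following M27-A3, at the molar equivalent of 16 µg/mL. CFU of treated cells were compared with CFU of the untreated inoculum. Activity is given as lg R = lg CFU/mL control − lg CFU/mL treated, and lg R ≥3 was defined as fungicidal. Values are means of two independent experiments.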

MCF7 [9] = experiment: Antiproliferative activity against human MCF7 cells assessed as cell viability at 50 uM after 72 hrs by MTT assay; settings: MCF7, 72 h, read-out: Activity; procedure, shortened: as §1
CCRF-CEM [10] = experiment: Antiproliferative activity against human CCRF-CEM cells assessed as cell viability at 25 uM after 72 hrs by MTT assay; settings: read-out: Activity; procedure, shortened: as §1
Candida albicans [11] = experiment: Growth inhibition of Candida albicans ATCC 90028 at 16 ug/ml incubated for 48 hrs at 35 degC by broth microdilution method relative to control; settings: ATCC 90028, 48 h, read-out: GI
Candida albicans [12] = experiment: Growth inhibition of Candida albicans ATCC 90028 at 1 ug/ml incubated for 18 hrs at 35 degC by broth microdilution method relative to control; settings: ATCC 90028, 18 h, read-out: GI
Candida albicans [13] = experiment: Growth inhibition of Candida albicans ATCC 90028 at 0.5 ug/ml incubated for 4 hrs at 35 degC by broth microdilution method relative to control; settings: ATCC 90028, 4 h, read-out: GI
MCF7 [14] = experiment: Antiproliferative activity against human MCF7 cells assessed as cell viability at 25 uM after 72 hrs by MTT assay; settings: MCF7, 72 h, read-out: Activity; procedure, shortened: as §1
Candida albicans [15] = experiment: Growth inhibition of Candida albicans ATCC 90028 at 2 ug/ml incubated for 4 hrs at 35 degC by broth microdilution method relative to control; settings: ATCC 90028, 4 h, read-out: GI
Candida albicans [16] = experiment: Growth inhibition of Candida albicans ATCC 90028 at 0.0313 ug/ml incubated for 4 hrs at 35 degC by broth microdilution method relative to control; settings: ATCC 90028, 4 h, read-out: GI
Candida albicans [17] = experiment: Growth inhibition of Candida albicans ATCC 90028 at 16 ug/ml incubated for 18 hrs at 35 degC by broth microdilution method relative to control; settings: ATCC 90028, 18 h, read-out: GI
MCF7 [18] = experiment: Antiproliferative activity against human MCF7 cells assessed as cell viability at 200 uM after 72 hrs by MTT assay; settings: MCF7, 72 h, read-out: Activity; procedure, shortened: as §1
Candida albicans [19] = experiment: Growth inhibition of Candida albicans ATCC 90028 at 0.5 ug/ml incubated for 18 hrs at 35 degC by broth microdilution method relative to control; settings: ATCC 90028, 18 h, read-out: GI
Candida albicans [20] = experiment: Growth inhibition of Candida albicans ATCC 90028 at 0.25 ug/ml incubated for 18 hrs at 35 degC by broth microdilution method relative to control; settings: ATCC 90028, 18 h, read-out: GI
Candida albicans [21] = experiment: Growth inhibition of Candida albicans ATCC 90028 at 8 ug/ml incubated for 48 hrs at 35 degC by broth microdilution method relative to control; settings: ATCC 90028, 48 h, read-out: GI
Candida albicans [22] = experiment: Growth inhibition of Candida albicans ATCC 90028 at 4 ug/ml incubated for 18 hrs at 35 degC by broth microdilution method relative to control; settings: ATCC 90028, 18 h, read-out: GI
Candida albicans [23] = experiment: Growth inhibition of Candida albicans ATCC 90028 at 0.25 ug/ml incubated for 4 hrs at 35 degC by broth microdilution method relative to control; settings: ATCC 90028, 4 h, read-out: GI
Candida albicans [24] = experiment: Growth inhibition of Candida albicans ATCC 90028 at 2 ug/ml incubated for 18 hrs at 35 degC by broth microdilution method relative to control; settings: ATCC 90028, 18 h, read-out: GI
CCRF-CEM [25] = experiment: Antiproliferative activity against human CCRF-CEM cells assessed as cell viability at 100 uM after 72 hrs by MTT assay; settings: read-out: Activity; procedure, shortened: as §1
Candida albicans [26] = experiment: Growth inhibition of Candida albicans ATCC 90028 at 8 ug/ml incubated for 4 hrs at 35 degC by broth microdilution method relative to control; settings: ATCC 90028, 4 h, read-out: GI
Candida albicans [27] = experiment: Growth inhibition of Candida albicans ATCC 90028 at 0.0625 ug/ml incubated for 4 hrs at 35 degC by broth microdilution method relative to control; settings: ATCC 90028, 4 h, read-out: GI
MCF7 [28] = experiment: Antiproliferative activity against human MCF7 cells assessed as cell viability at 100 uM after 72 hrs by MTT assay; settings: MCF7, 72 h, read-out: Activity; procedure, shortened: as §1
Candida albicans [29] = experiment: Growth inhibition of Candida albicans ATCC 90028 at 0.125 ug/ml incubated for 4 hrs at 35 degC by broth microdilution method relative to control; settings: ATCC 90028, 4 h, read-out: GI

Row | Structure (SMILES) | viability at 50 µM (CCRF-CEM [1]) [%] | inhibition of growth at 1 µg/mL (Candida albicans [2]) [%] | inhibition of growth at 0.125 µg/mL (Candida albicans [3]) [%] | inhibition of growth at 8 µg/mL (Candida albicans [4]) [%] | inhibition of growth at 0.0625 µg/mL (Candida albicans [5]) [%] | viability at 200 µM (CCRF-CEM [6]) [%] | inhibition of growth at 0.0313 µg/mL (Candida albicans [7]) [%] | log(activity) (Candida albicans [8]) | viability at 50 µM (MCF7 [9]) [%] | viability at 25 µM (CCRF-CEM [10]) [%] | inhibition of growth at 16 µg/mL (Candida albicans [11]) [%] | inhibition of growth at 1 µg/mL (Candida albicans [12]) [%] | inhibition of growth at 0.5 µg/mL (Candida albicans [13]) [%] | viability at 25 µM (MCF7 [14]) [%] | inhibition of growth at 2 µg/mL (Candida albicans [15]) [%] | inhibition of growth at 0.0313 µg/mL (Candida albicans [16]) [%] | inhibition of growth at 16 µg/mL (Candida albicans [17]) [%] | viability at 200 µM (MCF7 [18]) [%] | viability at 100 µM (CCRF-CEM [25]) [%] | viability at 100 µM (MCF7 [28]) [%] | other results
1 | CC(Cn1cnc2c1c(=O)n(C)c(=O)n2C)OC(=O)C1c2ccccc2-c2ccccc21 (stereo not drawn) | 2.8 | 99.3 | 99.7 | 99.8 | 99.7 | 2.3 | 99.8 | 0.8 | 85.1 | 41.5 | 99.3 | 99.8 | 99.1 | 101 | 99.4 | 99.3 | 99.8 | 28.3 | 0.1 | 63.5 | inhibition of growth at 0.5 µg/mL (Candida albicans [19]): 99.8%; inhibition of growth at 0.25 µg/mL (Candida albicans [20]): 99.9%; inhibition of growth at 8 µg/mL (Candida albicans [21]): 99.4%; inhibition of growth at 4 µg/mL (Candida albicans [22]): 100%; inhibition of growth at 0.25 µg/mL (Candida albicans [23]): 99%; inhibition of growth at 2 µg/mL (Candida albicans [24]): 100%; inhibition of growth at 8 µg/mL (Candida albicans [26]): 99.4%; inhibition of growth at 0.0625 µg/mL (Candida albicans [27]): 99%; inhibition of growth at 0.125 µg/mL (Candida albicans [29]): 98.9%
2 | COC(C(=O)OC(C)Cn1cnc2c1c(=O)n(C)c(=O)n2C)c1ccc(C(C)(C)C)cc1 (stereo not drawn) | 55.3 | 99.4 | 100 | 100 | 99.9 | 0 | 99.8 | 0.2 | 79.5 | 75.8 | 99.2 | 99.8 | 98.9 | 82.2 | 99.2 | 99.4 | 99.8 | 35 | 28.6 | 63.5 | inhibition of growth at 0.5 µg/mL (Candida albicans [19]): 99.7%; inhibition of growth at 0.25 µg/mL (Candida albicans [20]): 100%; inhibition of growth at 8 µg/mL (Candida albicans [21]): 99.7%; inhibition of growth at 4 µg/mL (Candida albicans [22]): 99.9%; inhibition of growth at 0.25 µg/mL (Candida albicans [23]): 99.3%; inhibition of growth at 2 µg/mL (Candida albicans [24]): 99.9%; inhibition of growth at 8 µg/mL (Candida albicans [26]): 99.5%; inhibition of growth at 0.0625 µg/mL (Candida albicans [27]): 99%; inhibition of growth at 0.125 µg/mL (Candida albicans [29]): 99.2%
3 | Cc1ccc(C(=O)CC(=O)OC(C)Cn2cnc3c2c(=O)n(C)c(=O)n3C)cc1 (stereo not drawn) | 74.2 | 99.2 | 100 | 100 | 99.8 | 31.6 | 100 | 0.5 | 82.2 | 89.5 | 99.1 | 100 | 99.2 | 89 | 99.2 | 99.8 | 100 | 82.7 | 67.3 | 86.6 | inhibition of growth at 0.5 µg/mL (Candida albicans [19]): 99.8%; inhibition of growth at 0.25 µg/mL (Candida albicans [20]): 100%; inhibition of growth at 8 µg/mL (Candida albicans [21]): 99.3%; inhibition of growth at 4 µg/mL (Candida albicans [22]): 100%; inhibition of growth at 0.25 µg/mL (Candida albicans [23]): 99.2%; inhibition of growth at 2 µg/mL (Candida albicans [24]): 100%; inhibition of growth at 0.0625 µg/mL (Candida albicans [27]): 99.3%
4 | Brc1c(Br)c(Br)c2[nH]cnc2c1Br | 0 |  |  |  |  | 0 |  |  | 24.6 | 6.3 |  |  |  | 19.6 |  |  |  | 1.7 | 0 | 9 | 
